Measured values from article PMC6424611 (Journal of molecular biology, 2019).
Where no end group is shown, it is not given here. [ ]: non-standard residue; d: D form. The star is where a group is joined. Biotin = O=C1N[C@H]2[C@H](CS[C@H]2CCCCC(=O)*)N1; TTDS = NCCCOCCOCCOCCCNC(=O)CCC(=O)*; pS = N[C@@H](COP(=O)(O)O)C(=O)O

Key:
[1] = system: SHANK3 PDZ; experiment: holdup assay; format: binding, human; conditions: ~4 μM PDZ
Summary of the method: (§1)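 Automated holdup against N-terminally biotinylated (TTDS linker) RSK1 725–735 peptides, unphosphorylated and phosphorylated, in triplicate. PDZome v2 clones were codon-optimized and expressed in E. coli, with soluble lysate adjusted to ~4 μM. BI is the PDZ fraction depleted from the fluid phase.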

[2] = target: GRID2IP-2 PDZ (Homo sapiens, UniProt A4D2P6); experiment: holdup assay; format: binding; conditions: fraction of PDZ depleted; ~4 μM PDZ; biotinylated RSK1_725–735; triplicates
GRID2IP-2 PDZ, sequence (A4D2P6 279-356 limits assumed): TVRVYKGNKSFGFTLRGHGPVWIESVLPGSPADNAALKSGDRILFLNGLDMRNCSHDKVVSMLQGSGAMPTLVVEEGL
Summary of the method: (§2)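 Automated holdup in triplicate measured biotinylated (N-terminal TTDS linker) RSK1 725–735 peptides, unphosphorylated or phosphorylated, against E. coli-expressed PDZome v2 domains. Soluble lysate was adjusted to ~4 μM, giving 255 domains for the unphosphorylated and 252 for the phosphorylated peptide. Binding intensity (BI) is the fraction of PDZ depleted from the fluid phase. BI 0.2 was the high-confidence threshold.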

[3] = target: SNX27 PDZ (Homo sapiens, UniProt Q96L92); experiment: holdup assay; format: binding; conditions: fraction of PDZ depleted; ~4 μM PDZ; biotinylated RSK1_725–735; triplicates
[4] = system: MAGI3-2 PDZ; experiment: holdup assay; format: binding, human; conditions: fraction of PDZ depleted; ~4 μM PDZ; biotinylated RSK1_725–735; triplicates
Summary of the method: as §2

[5] = target: GOPC PDZ (Homo sapiens, UniProt Q9HD26); experiment: holdup assay; format: binding; conditions: fraction of PDZ depleted; ~4 μM PDZ; biotinylated RSK1_725–735; triplicates
[6] = system: NHERF2-2 PDZ; experiment: holdup assay; format: binding, human; conditions: ~4 μM PDZ
Summary of the method: as §1

[7] = target: T1, SNTA1 PDZ (Homo sapiens, UniProt Q13424); experiment: holdup assay; format: binding; conditions: ~4 μM PDZ
T1 sequence (Q13424 87-170 limits assumed): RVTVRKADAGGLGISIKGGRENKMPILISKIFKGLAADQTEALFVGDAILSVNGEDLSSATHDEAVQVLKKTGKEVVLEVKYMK
Summary of the method: as §1

[8] = target: T2, PDZRN3-1 PDZ (Homo sapiens, UniProt Q9UPQ7); experiment: holdup assay; format: binding; conditions: ~4 μM PDZ
T2 sequence (Q9UPQ7 249-339 limits assumed): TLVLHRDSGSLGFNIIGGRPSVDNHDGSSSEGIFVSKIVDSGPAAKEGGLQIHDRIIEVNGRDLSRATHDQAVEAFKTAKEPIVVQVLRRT
Summary of the method: as §1

[9] = target: T3, NHERF3-1 PDZ (Homo sapiens, UniProt Q5T2W1); experiment: holdup assay; format: binding; conditions: ~4 μM PDZ
T3 sequence (Q5T2W1 9-90 limits assumed): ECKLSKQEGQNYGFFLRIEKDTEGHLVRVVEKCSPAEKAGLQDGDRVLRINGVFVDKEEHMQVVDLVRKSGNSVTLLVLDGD
Summary of the method: as §1

[10] = target: T4, SYNJ2BP PDZ (Homo sapiens, UniProt P57105); experiment: holdup assay; format: binding; conditions: fraction of PDZ depleted; ~4 μM PDZ; biotinylated RSK1_725–735; triplicates
T4 sequence (P57105 13-100 limits assumed): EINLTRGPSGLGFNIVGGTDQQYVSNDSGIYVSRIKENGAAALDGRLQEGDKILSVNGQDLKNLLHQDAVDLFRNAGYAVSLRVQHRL
Summary of the method: as §1

[11] = system: ARHGEF11 PDZ; experiment: holdup assay; format: binding, human; conditions: ~4 μM PDZ
Summary of the method: as §1

[12] = system: LAP2 PDZ; experiment: holdup assay; format: binding, human; conditions: fraction of PDZ depleted; ~4 μM PDZ; biotinylated RSK1_725–735; triplicates
Summary of the method: as §1

[13] = target: T5, ARHGEF12 PDZ (Homo sapiens, UniProt Q9NZN5); experiment: holdup assay; format: binding; conditions: ~4 μM PDZ
T5 sequence (Q9NZN5 72-151 limits assumed): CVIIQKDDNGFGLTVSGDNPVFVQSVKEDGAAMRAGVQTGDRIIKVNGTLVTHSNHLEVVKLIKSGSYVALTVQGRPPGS
Summary of the method: as §1

[14] = target: T6, MAST2 PDZ (Homo sapiens, UniProt Q6P0Q8); experiment: holdup assay; format: binding; conditions: ~4 μM PDZ
T6 sequence (Q6P0Q8 1104-1192 limits assumed): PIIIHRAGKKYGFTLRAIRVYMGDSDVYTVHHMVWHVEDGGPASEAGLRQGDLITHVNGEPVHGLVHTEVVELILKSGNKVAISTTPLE
Summary of the method: as §1

[15] = target: T7, SNTG2 PDZ (Homo sapiens, UniProt Q9NY99); experiment: holdup assay; format: binding; conditions: fraction of PDZ depleted; ~4 μM PDZ; biotinylated RSK1_725–735; triplicates
T7 sequence (Q9NY99 73-156 limits assumed): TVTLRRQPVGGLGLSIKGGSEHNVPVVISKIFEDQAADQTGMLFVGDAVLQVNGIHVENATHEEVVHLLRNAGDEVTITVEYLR
Summary of the method: as §1

[16] = target: MAGI1-2 PDZ (Homo sapiens, UniProt Q96QZ7); experiment: holdup assay; format: binding
MAGI1-2 PDZ, sequence (Q96QZ7 472-554 limits assumed): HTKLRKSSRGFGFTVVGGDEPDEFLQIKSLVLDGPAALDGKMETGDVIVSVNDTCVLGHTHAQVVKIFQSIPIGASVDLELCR
Summary of the method: as §1

[17] = target: T8, PDZD7-3 PDZ (Homo sapiens, UniProt Q9H5P4); experiment: holdup assay; format: binding; conditions: ~4 μM PDZ
T8 sequence (Q9H5P4 862-934 limits assumed): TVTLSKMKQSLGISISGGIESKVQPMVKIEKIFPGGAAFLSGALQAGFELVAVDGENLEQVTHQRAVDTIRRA
Summary of the method: as §1

[18] = target: MAGI2-2 PDZ (Homo sapiens, UniProt Q86UL8); experiment: holdup assay; format: binding; conditions: ~4 μM PDZ
MAGI2-2 PDZ, sequence (Q86UL8 426-510 limits assumed): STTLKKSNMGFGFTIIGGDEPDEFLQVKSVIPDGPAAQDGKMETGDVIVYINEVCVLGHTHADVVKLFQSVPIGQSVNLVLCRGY
Summary of the method: as §1

[19] = system: human PDZ domains (PDZome); experiment: holdup assay, PDZome-binding profile
Summary of the method: as §2

[20] = target: T9, PARD3B-1 PDZ (Homo sapiens, UniProt Q8TEW8); experiment: holdup assay; format: binding; conditions: fraction of PDZ depleted; ~4 μM PDZ; biotinylated RSK1_725–735; triplicates
T9 sequence (Q8TEW8 201-289 limits assumed): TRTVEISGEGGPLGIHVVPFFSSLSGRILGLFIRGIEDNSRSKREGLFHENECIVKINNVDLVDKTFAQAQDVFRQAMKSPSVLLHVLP
Summary of the method: as §2

[21] = system: GRASP PDZ; experiment: holdup assay; format: binding, human; conditions: ~4 μM PDZ
Summary of the method: as §1

[22] = system: LIMK2 PDZ; experiment: holdup assay; format: binding, human; conditions: ~4 μM PDZ
Summary of the method: as §1

[23] = target: T10, PDZRN4-1 PDZ (Homo sapiens, UniProt Q6ZMN7); experiment: holdup assay; format: binding; conditions: fraction of PDZ depleted; ~4 μM PDZ; biotinylated RSK1_725–735; triplicates
T10 sequence (Q6ZMN7 224-314 limits assumed): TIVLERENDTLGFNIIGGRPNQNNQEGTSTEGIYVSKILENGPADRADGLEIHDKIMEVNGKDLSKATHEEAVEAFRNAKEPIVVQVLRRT
Summary of the method: as §2

[24] = system: DFNB31-3 PDZ; experiment: holdup assay; format: binding, human; conditions: ~4 μM PDZ
Summary of the method: as §1

[25] = fraction of PDZ depleted, biotinylated RSK1_725–735, triplicates
[26] = read-out: KD, estimated, from BI, estimated 17 μM peptide
[27] = BI threshold 0.2, compared to the unphosphorylated peptide

binding intensity (BI) [1, 25]: 0.07 ± 0.01
Kd [1, 26]: > 100 µM
binding intensity (BI) [2]: 0.00 ± 0.01
binding intensity (BI) [3]: 0.47 ± 0.02
binding intensity (BI) [4]: 0.28 ± 0.06
binding intensity (BI) [5]: 0.25 ± 0.10
binding intensity (BI) [6, 25]: 0.07 ± 0.05
Kd [6, 26]: > 100 µM
binding intensity (BI) [7, 25]: 0.53 ± 0.01
Kd [7, 26]: 13.2 µM
binding intensity (BI) [8, 25]: 0.45 ± 0.01
Kd [8, 26]: 18.6 µM
binding intensity (BI) [9, 25]: 0.03 ± 0.01
Kd [9, 26]: > 100 µM
binding intensity (BI) [10]: 0.54 ± 0.03
binding intensity (BI) [11, 25]: 0.01 ± 0.02
Kd [11, 26]: > 100 µM
binding intensity (BI) [12]: 0.28 ± 0.01
binding intensity (BI) [13, 25]: 0.05 ± 0.05
Kd [13, 26]: > 100 µM
binding intensity (BI) [14, 25]: 0.23 ± 0.03
Kd [14, 26]: 53.8 µM
binding intensity (BI) [15]: 0.52 ± 0.05
binding intensity (BI) ([16]; fraction of PDZ depleted, ~4 μM PDZ, biotinylated RSK1_725–735, triplicates): 0.15 ± 0.02
down regulation of interaction by phosphorylation ([16]; holdup, phosphorylated vs unphosphorylated): a factor of five
Kd ([16]; read-out: KD, estimated, from BI, estimated 17 μM peptide, ~4 μM PDZ): 92.9 µM
binding intensity (BI) [17, 25]: 0.15 ± 0.03
Kd [17, 26]: 92.9 µM
binding intensity (BI) [18, 25]: 0.23 ± 0.03
Kd [18, 26]: 53.8 µM
number of detectable binders lost [19, 27]: 12
number of new binders gained [19, 27]: 10
average BI ([19]; PDZome profile): 0.33
maximal BI ([19]; PDZome profile): 0.54
binding intensity (BI) [20]: 0.31 ± 0.02
binding intensity (BI) [21, 25]: 0.04 ± 0.01
Kd [21, 26]: > 100 µM
binding intensity (BI) [22, 25]: 0.22 ± 0.07
Kd [22, 26]: 57.2 µM
binding intensity (BI) [23]: 0.54 ± 0.03
binding intensity (BI) [24, 25]: −0.01 ± 0.02
Kd [24, 26]: > 100 µM
Substance: phosphorylated RSK1 peptide: RSK1 C-terminal PBM peptide phosphorylated at position −3; same constructs as the unphosphorylated ({Biotin-TTDS}-RRVRKLP[pS]TTL)
